Each compound was assayed against 11-beta-hydroxysteroid dehydrogenase 1 (Homo sapiens) (UniProt P28845) (assay: Inhibition of human recombinant 11beta-HSD1 expressed in HEK293 cells assessed as conversion of [1,2-3H]cortisone to cortisol at 1 uM after 10 mins by scintillation counting).
Format: cell-based
Procedure, shortened: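 Lysates of HEK-293 cells (no endogenous 11β-HSD) expressing recombinant human 11β-HSD1. Reduction of [1,2-3H]cortisone to cortisol was run for 10 min at 37 °C with 200 nM cortisone (final) and NADPH as cofactor; solvent ≤0.1%. Reactions were stopped with methanol containing 2 mM unlabeled cortisone and cortisol. Steroids were separated by TLC and counted by scintillation. Three independent experiments.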

11-beta-hydroxysteroid dehydrogenase 1 (Homo sapiens), sequence (P28845 whole entry, looked up): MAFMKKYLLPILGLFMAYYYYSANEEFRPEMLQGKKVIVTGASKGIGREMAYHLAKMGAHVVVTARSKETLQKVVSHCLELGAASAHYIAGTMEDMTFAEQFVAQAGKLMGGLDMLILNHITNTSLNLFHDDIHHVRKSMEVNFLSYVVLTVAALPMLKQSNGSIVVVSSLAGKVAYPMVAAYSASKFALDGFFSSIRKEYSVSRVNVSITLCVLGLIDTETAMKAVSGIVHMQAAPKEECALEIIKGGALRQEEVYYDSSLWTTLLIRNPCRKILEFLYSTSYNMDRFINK

inhibition	Structure (SMILES)
10.1%	C#CCNC(=O)[C@@]1(C)CC[C@]2(C)CC[C@]3(C)C(=CC(=O)[C@@H]4[C@@]5(C)CC[C@H](O)C(C)(C)[C@@H]5CC[C@]43C)[C@@H]2C1
2.7%	CC1(C)[C@@H](O)CC[C@]2(C)[C@H]3C(=O)C=C4[C@@H]5C[C@@](C)(C(=O)NCC(=O)O)CC[C@]5(C)CC[C@@]4(C)[C@]3(C)CC[C@@H]12
47.1%	CC(=O)O[C@H]1CC[C@]2(C)[C@H]3C(=O)C=C4[C@@H]5C[C@@](C)(C(=O)O)CC[C@]5(C)CC[C@@]4(C)[C@]3(C)CC[C@H]2C1(C)C
32.5%	CCNC(=O)N(CCCN(C)C)C(=O)[C@@]1(C)CC[C@]2(C)CC[C@]3(C)C(=CC(=O)[C@@H]4[C@@]5(C)CC[C@H](O)C(C)(C)[C@@H]5CC[C@]43C)[C@@H]2C1
63.2%	CC1(C)[C@@H](O[C@H]2O[C@H](C(=O)O)[C@@H](O)[C@H](O)[C@H]2O[C@@H]2O[C@H](C(=O)O)[C@@H](O)[C@H](O)[C@H]2O)CC[C@]2(C)[C@H]3C(=O)C=C4[C@@H]5C[C@@](C)(C(=O)O)CC[C@]5(C)CC[C@@]4(C)[C@]3(C)CC[C@@H]12
19.5%	CC1(C)[C@@H](O)CC[C@]2(C)[C@H]3C(=O)C=C4[C@@H]5C[C@@](C)(C(=O)N6CCC(C(=O)O)CC6)CC[C@]5(C)CC[C@@]4(C)[C@]3(C)CC[C@@H]12
36%	CN(C)CCNC(=O)[C@@]1(C)CC[C@]2(C)CC[C@]3(C)C(=CC(=O)[C@@H]4[C@@]5(C)CC[C@H](O)C(C)(C)[C@@H]5CC[C@]43C)[C@@H]2C1
91.2%	CC1(C)[C@@H](O)CC[C@]2(C)[C@H]3C(=O)C=C4[C@@H]5C[C@@](C)(C(=O)O)CC[C@]5(C)CC[C@@]4(C)[C@]3(C)CC[C@@H]12 (stereo in doubt; 1)
6.2%	C=CCNC(=O)[C@@]1(C)CC[C@]2(C)CC[C@]3(C)C(=CC(=O)[C@@H]4[C@@]5(C)CC[C@H](O)C(C)(C)[C@@H]5CC[C@]43C)[C@@H]2C1
86%	CC1(C)[C@@H](OP(=O)(O)O)CC[C@]2(C)[C@H]3C(=O)C=C4[C@@H]5C[C@@](C)(C(=O)O)CC[C@]5(C)CC[C@@]4(C)[C@]3(C)CC[C@@H]12
43.3%	CC(=O)O[C@H]1CC[C@]2(C)[C@H]3C(=O)C=C4[C@@H]5C[C@@](C)(C=NO)CC[C@]5(C)CC[C@@]4(C)[C@]3(C)CC[C@H]2C1(C)C
63.2%	CON=C1CC[C@]2(C)[C@H]3C(=O)C=C4[C@@H]5C[C@@](C)(C(=O)O)CC[C@]5(C)CC[C@@]4(C)[C@]3(C)CC[C@H]2C1(C)C
49.7%	CC1(C)[C@@H](O)CC[C@]2(C)[C@H]3C(=O)C=C4[C@@H]5C[C@@](C)(C(=O)O)CC[C@]5(C)CC[C@@]4(C)[C@]3(C)CC[C@@H]12 (stereo in doubt; 23)
97.4%	CC1(C)[C@H](O)CC[C@]2(C)[C@H]3C(=O)C=C4[C@@H]5C[C@@](C)(C(=O)O)CC[C@]5(C)CC[C@@]4(C)[C@]3(C)CC[C@@H]12
87.7%	CC1(C)[C@@H](OC(=O)CCC(=O)O)CC[C@]2(C)[C@H]3C(=O)C=C4[C@@H]5C[C@@](C)(C(=O)O)CC[C@]5(C)CC[C@@]4(C)[C@]3(C)CC[C@@H]12
90.9%	CC(=O)O[C@H]1CC[C@]2(C)[C@H]3C(=O)C=C4[C@@H]5C[C@@](C)(C(=O)NN)CC[C@]5(C)CC[C@@]4(C)[C@]3(C)CC[C@H]2C1(C)C
2.9%	CC1(C)[C@@H](O)CC[C@]2(C)[C@H]3C(=O)C=C4[C@@H]5C[C@@](C)(C(=O)NCCO)CC[C@]5(C)CC[C@@]4(C)[C@]3(C)CC[C@@H]12

Structure (SMILES)	inhibition
CC1(C)C(=O)CC[C@]2(C)[C@H]3C(=O)C=C4[C@@H]5C[C@@](C)(C(=O)O)CC[C@]5(C)CC[C@@]4(C)[C@]3(C)CC[C@@H]12	63.8%

The compounds below were run against 11-beta-hydroxysteroid dehydrogenase 1 (Rattus norvegicus, UniProt P16232) (assay: Inhibition of 11beta-HSD1 in rat liver assessed as cortisone level).
11-beta-hydroxysteroid dehydrogenase 1, sequence (P16232 whole entry): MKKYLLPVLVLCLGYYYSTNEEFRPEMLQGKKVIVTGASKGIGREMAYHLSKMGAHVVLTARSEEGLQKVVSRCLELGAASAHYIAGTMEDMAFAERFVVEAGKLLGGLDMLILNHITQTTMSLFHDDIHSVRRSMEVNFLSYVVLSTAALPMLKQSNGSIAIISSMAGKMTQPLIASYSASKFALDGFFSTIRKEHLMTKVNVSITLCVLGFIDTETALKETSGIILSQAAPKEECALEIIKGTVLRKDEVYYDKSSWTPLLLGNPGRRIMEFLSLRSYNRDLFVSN
Format: tissue-based

IC50	Structure (SMILES)
90 nM	CC1(C)[C@@H](O)CC[C@]2(C)[C@H]3C(=O)C=C4[C@@H]5C[C@@](C)(C(=O)O)CC[C@]5(C)CC[C@@]4(C)[C@]3(C)CC[C@@H]12 (stereo in doubt; 1) [ENOXOLONE]
